From ChEMBL document CHEMBL3763019, “Discovery of benzenesulfonamide derivatives as potent PI3K/mTOR dual inhibitors with in vivo efficacies against hepatocellular carcinoma” (Bioorg Med Chem, 2016)

What was measured:
[1] = Antiproliferative activity against human OVCAR4 cells incubated for 48 hrs by sulforhodamine B assay; format: functional; conditions: OVCAR-4, 48 h
Method in brief: (§1)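 Run externally by the US National Cancer Institute as part of its 60 human cancer cell line cytotoxicity screen (NCI-60).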

[2] = system: A498; experiment: Antiproliferative activity against human A498 cells incubated for 48 hrs by sulforhodamine B assay; format: functional; conditions: A498, 48 h; method in brief: as §1
[3] = system: SN12C; experiment: Antiproliferative activity against human SN12C cells incubated for 48 hrs by sulforhodamine B assay; format: functional; method in brief: as §1
[4] = Antiproliferative activity against human PC3 cells incubated for 48 hrs by sulforhodamine B assay; format: functional; conditions: PC-3, 48 h; method in brief: as §1
[5] = system: MDA-MB-231; experiment: Antiproliferative activity against human MDA-MB-231 cells incubated for 48 hrs by sulforhodamine B assay; format: functional; conditions: MDA-MB-231, 48 h; method in brief: as §1
[6] = system: MDA-MB-468; experiment: Antiproliferative activity against human MDA-MB-468 cells incubated for 48 hrs by sulforhodamine B assay; format: functional; conditions: MDA-MB-468, 48 h; method in brief: as §1
[7] = molecular target: T1, Serine/threonine-protein kinase mTOR (Homo sapiens, UniProt P42345); experiment: Inhibition of mTOR kinase (unknown origin) assessed as suppression of ULight-4E-BP1 substrate phosphorylation incubated for 1 hr by lance ultra assay
[8] = system: A549; experiment: Inhibition of insulin-stimulated PI3K in human A549 cells assessed as suppression of AKT phosphorylation at Ser473 after 30 mins by Western blot analysis; format: cell-based
Method in brief: (§2)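 A549 cells were insulin-stimulated for 2 h, then exposed to four compound concentrations for 30 min. Lysis was in ice-cold RIPA buffer, protein was quantified by BCA, and lysates were run on 10% SDS-PAGE and transferred to nitrocellulose. Detection was by infrared imaging, with β-actin as loading control.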

[9] = molecular target: T1, Serine/threonine-protein kinase mTOR; experiment: Inhibition of insulin-stimulated mTOR phosphorylation in human A549 cells after 30 mins by Western blot analysis; format: cell-based; method in brief: as §2
[10] = Antiproliferative activity against human NCI60 incubated for 48 hrs by sulforhodamine B assay; format: functional; conditions: NCI60, 48 h; method in brief: as §1
[11] = system: A549; experiment: Cytotoxicity against human A549 cells after 72 hrs by MTT assay; format: functional, cell-based; conditions: A549, 72 h
Method in brief: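 Log-phase cells at 40,000–50,000 cells/mL in DMEM with 10% FBS and antibiotics were seeded and cultured overnight at 37 °C, 5% CO₂. Compounds were diluted in DMSO/PBS from 10^-4 to 10^-9 M and applied for 72 h. MTT (5 mg/mL stock) was then added for 4 h and absorbance read at 570 nm. IC50 came from nonlinear regression on triplicate wells, averaged.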

[12] = molecular target: Phosphatidylinositol 4,5-bisphosphate 3-kinase catalytic subunit beta isoform (Homo sapiens, UniProt P42338); experiment: Inhibition of PI3K-beta (unknown origin) after 40 mins by ADP-Glo luminescent kinase assay
Sequence of Phosphatidylinositol 4,5-bisphosphate 3-kinase catalytic subunit beta isoform (P42338 whole entry, canonical isoform): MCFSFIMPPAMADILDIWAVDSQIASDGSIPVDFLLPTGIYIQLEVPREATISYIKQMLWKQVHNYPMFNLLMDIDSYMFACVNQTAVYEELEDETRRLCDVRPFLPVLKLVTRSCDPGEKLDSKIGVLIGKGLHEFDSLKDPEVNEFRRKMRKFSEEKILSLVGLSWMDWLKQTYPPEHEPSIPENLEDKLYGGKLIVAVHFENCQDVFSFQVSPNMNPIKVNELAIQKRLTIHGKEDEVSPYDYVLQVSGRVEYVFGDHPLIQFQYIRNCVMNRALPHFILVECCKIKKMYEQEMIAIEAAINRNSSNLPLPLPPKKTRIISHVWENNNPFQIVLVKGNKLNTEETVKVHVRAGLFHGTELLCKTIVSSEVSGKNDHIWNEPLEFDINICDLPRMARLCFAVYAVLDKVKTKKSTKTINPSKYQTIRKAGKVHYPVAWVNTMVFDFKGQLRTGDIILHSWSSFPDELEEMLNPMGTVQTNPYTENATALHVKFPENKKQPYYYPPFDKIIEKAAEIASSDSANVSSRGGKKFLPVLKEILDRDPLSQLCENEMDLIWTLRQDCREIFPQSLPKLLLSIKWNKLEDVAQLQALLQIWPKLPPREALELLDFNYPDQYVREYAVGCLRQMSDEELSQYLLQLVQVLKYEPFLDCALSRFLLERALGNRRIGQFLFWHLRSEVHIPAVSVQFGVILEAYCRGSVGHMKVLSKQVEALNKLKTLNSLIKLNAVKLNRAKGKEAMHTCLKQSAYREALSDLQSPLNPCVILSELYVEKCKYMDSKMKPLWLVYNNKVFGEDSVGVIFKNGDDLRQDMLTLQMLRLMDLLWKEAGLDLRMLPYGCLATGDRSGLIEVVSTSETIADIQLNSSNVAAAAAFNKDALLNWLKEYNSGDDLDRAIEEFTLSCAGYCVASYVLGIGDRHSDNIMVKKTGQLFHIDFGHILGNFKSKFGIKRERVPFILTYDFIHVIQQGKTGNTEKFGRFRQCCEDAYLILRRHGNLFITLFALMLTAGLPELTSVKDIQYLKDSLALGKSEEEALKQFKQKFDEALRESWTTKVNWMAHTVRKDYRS
Method in brief: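 ADP-Glo reagent stopped the reaction (40 min), then detection reagent was added (60 min) and luminescence read. Percent inhibition was derived from RLU.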

[13] = system: CCRF-CEM; experiment: Antiproliferative activity against human CCRF-CEM cells incubated for 48 hrs by sulforhodamine B assay; format: functional; method in brief: as §1
[14] = system: K562; experiment: Antiproliferative activity against human K562 cells incubated for 48 hrs by sulforhodamine B assay; format: functional; conditions: K562, 48 h; method in brief: as §1
[15] = Antiproliferative activity against human MOLT4 cells incubated for 48 hrs by sulforhodamine B assay; format: functional; conditions: MOLT-4, 48 h; method in brief: as §1
[16] = system: SR; experiment: Antiproliferative activity against human SR cells incubated for 48 hrs by sulforhodamine B assay; format: functional; method in brief: as §1
[17] = system: EKVX; experiment: Antiproliferative activity against human EKVX cells incubated for 48 hrs by sulforhodamine B assay; format: functional
[18] = system: NCI-H226; experiment: Antiproliferative activity against human NCI-H226 cells incubated for 48 hrs by sulforhodamine B assay; format: functional; conditions: NCI-H226, 48 h; method in brief: as §1
[19] = system: NCI-H23; experiment: Antiproliferative activity against human NCI-H23 cells incubated for 48 hrs by sulforhodamine B assay; format: functional; conditions: NCI-H23, 48 h; method in brief: as §1
[20] = system: NCI-H322M; experiment: Antiproliferative activity against human NCI-H322M cells incubated for 48 hrs by sulforhodamine B assay; format: functional; method in brief: as §1
[21] = system: NCI-H522; experiment: Antiproliferative activity against human NCI-H522 cells incubated for 48 hrs by sulforhodamine B assay; format: functional; conditions: NCI-H522, 48 h; method in brief: as §1
[22] = Antiproliferative activity against human COLO205 cells incubated for 48 hrs by sulforhodamine B assay; format: functional; conditions: COLO 205, 48 h; method in brief: as §1
[23] = Antiproliferative activity against human HCC2998 cells incubated for 48 hrs by sulforhodamine B assay; format: functional; conditions: HCC 2998, 48 h; method in brief: as §1
[24] = system: KM12; experiment: Antiproliferative activity against human KM12 cells incubated for 48 hrs by sulforhodamine B assay; format: functional; conditions: KM12, 48 h; method in brief: as §1
[25] = Antiproliferative activity against human SF268 cells incubated for 48 hrs by sulforhodamine B assay; format: functional; conditions: SF-268, 48 h; method in brief: as §1
[26] = system: M14; experiment: Antiproliferative activity against human M14 cells incubated for 48 hrs by sulforhodamine B assay; format: functional; conditions: M14, 48 h; method in brief: as §1
[27] = system: MDA-MB-435; experiment: Antiproliferative activity against human MDA-MB-435 cells incubated for 48 hrs by sulforhodamine B assay; format: functional; conditions: MDA-MB-435, 48 h; method in brief: as §1
[28] = system: SK-MEL-5; experiment: Antiproliferative activity against human SK-MEL-5 cells incubated for 48 hrs by sulforhodamine B assay; format: functional; conditions: SK-MEL-5, 48 h; method in brief: as §1
[29] = Antiproliferative activity against human UACC257 cells incubated for 48 hrs by sulforhodamine B assay; format: functional; conditions: UACC-257, 48 h
[30] = Antiproliferative activity against human UACC62 cells incubated for 48 hrs by sulforhodamine B assay; format: functional; conditions: UACC-62, 48 h
[31] = read-out: pLC50 (the source's name) (converted)

## COc1ncc(-c2ccc3nccc(C#CCN4CCN(S(C)(=O)=O)CC4)c3c2)cc1NS(=O)(=O)c1ccc(F)cc1F
[1]
  GI50: 257 nM
[1]; [31]
  CC50: 46800 nM
[1]; read-out: pTGI (converted)
  TGI: 11500 nM
[2]
  GI50: 37.1 nM
[2]; [31]
  CC50: 2190 nM
[2]; read-out: pTGI (converted)
  TGI: 245 nM
[3]
  GI50: 102 nM
[3]; [31]
  CC50: > 100000 nM
[3]; read-out: pTGI (converted)
  TGI: 12300 nM
[4]
  GI50: 63.1 nM
[4]; [31]
  CC50: 36300 nM
[4]; read-out: pTGI (converted)
  TGI: 10200 nM
[5]
  GI50: 437 nM
[5]; [31]
  CC50: 72400 nM
[5]; read-out: pTGI (converted)
  TGI: 19500 nM
[6]
  GI50: 17 nM
[6]; [31]
  CC50: 1380 nM
[6]; read-out: pTGI (converted)
  TGI: 85.1 nM
[7]
  IC50: 5.4 nM
[8]
  inhibition: Dose-dependent effect
[9]
  inhibition: Dose-dependent effect
[10]
  GI50: 65 nM
[11]
  IC50: 1780 nM
[12]
  IC50: 9.4 nM
[13]
  GI50: 148 nM
[13]; [31]
  CC50: > 100000 nM
[13]; read-out: pTGI (converted)
  TGI: 2570 nM
[14]
  GI50: 646 nM
[14]; [31]
  CC50: > 100000 nM
[14]; read-out: pTGI (converted)
  TGI: 17000 nM
[15]
  GI50: 38 nM
[15]; [31]
  CC50: > 100000 nM
[15]; read-out: pTGI (converted)
  TGI: 1150 nM
[16]
  GI50: 251 nM
[16]; [31]
  CC50: > 100000 nM
[16]; read-out: pTGI (converted)
  TGI: 15500 nM
[17]
  GI50: 25.7 nM
[17]; [31]
  CC50: 42700 nM
[18]
  GI50: 245 nM
[18]; [31]
  CC50: 7240 nM
[18]; read-out: pTGI (converted)
  TGI: 1820 nM
[19]
  GI50: 295 nM
[19]; [31]
  CC50: 20000 nM
[19]; read-out: pTGI (converted)
  TGI: 2690 nM
[20]
  GI50: 110 nM
[20]; [31]
  CC50: 36300 nM
[20]; read-out: pTGI (converted)
  TGI: 6920 nM
[21]
  GI50: 178 nM
[21]; [31]
  CC50: 5890 nM
[21]; read-out: pTGI (converted)
  TGI: 1740 nM
[22]
  GI50: 42.7 nM
[22]; [31]
  CC50: 7240 nM
[22]; read-out: pTGI (converted)
  TGI: 1120 nM
[23]
  GI50: 61.7 nM
[23]; [31]
  CC50: 3980 nM
[23]; read-out: pTGI (converted)
  TGI: 1120 nM
[24]
  GI50: 275 nM
[24]; [31]
  CC50: 4790 nM
[24]; read-out: pTGI (converted)
  TGI: 1480 nM
[25]
  GI50: 110 nM
[25]; [31]
  CC50: 25100 nM
[25]; read-out: pTGI (converted)
  TGI: 2880 nM
[26]
  GI50: 72.4 nM
[26]; [31]
  CC50: 19100 nM
[26]; read-out: pTGI (converted)
  TGI: 1580 nM
[27]
  GI50: 75.9 nM
[27]; [31]
  CC50: 6610 nM
[27]; read-out: pTGI (converted)
  TGI: 1070 nM
[28]
  GI50: 195 nM
[28]; [31]
  CC50: 2950 nM
[28]; read-out: pTGI (converted)
  TGI: 550 nM
[29]
  GI50: 38.9 nM
[29]; [31]
  CC50: 15500 nM
[29]; read-out: pTGI (converted)
  TGI: 603 nM
[30]
  GI50: 33.1 nM
[30]; [31]
  CC50: 3240 nM
[30]; read-out: pTGI (converted)
  TGI: 282 nM
